“Also recorded” adds a separate entry of the source. Where two headings read alike, the source gives them in different places. Each block holds one compound with its values, some of them ahead of it.
How the values were obtained:
[1] = tested on: McpA/TlpA receptor chimeras in SQR9Δ8mcp; assay: Chemotaxis of McpA receptor chimera strains compared; assay type: cell-based, Bacillus velezensis SQR9; conditions: strains with chimeras McpA_distal (M1) and McpA_proximal (M2)
Procedure, shortened: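 Chimeric receptors (McpA or TlpA LBD modules swapped) integrated at amyE of SQR9Δ8mcp; strains grown at 30 °C in low-salt LB. Microfluidic SlipChip run with 13 parallel units as duplicates: channels BSA-coated (10 mg/mL, 5 min); compound, cells and buffer in top, middle and bottom wells; 30 min in the dark. Cells counted by fluorescence microscopy; I30 = Ne/(Ne+Nc); attraction when above 0.6.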

McpA-LBD [2] = conditions: cited from earlier work
McpA-LBD (A36-L277) [3] = molecular target: T1, McpA-LBD (A36-L277) (Bacillus velezensis, UniProt A7Z835); assay: Biolayer interferometry; assay type: binding, Bacillus velezensis SQR9
T1 sequence (A7Z835 36-277): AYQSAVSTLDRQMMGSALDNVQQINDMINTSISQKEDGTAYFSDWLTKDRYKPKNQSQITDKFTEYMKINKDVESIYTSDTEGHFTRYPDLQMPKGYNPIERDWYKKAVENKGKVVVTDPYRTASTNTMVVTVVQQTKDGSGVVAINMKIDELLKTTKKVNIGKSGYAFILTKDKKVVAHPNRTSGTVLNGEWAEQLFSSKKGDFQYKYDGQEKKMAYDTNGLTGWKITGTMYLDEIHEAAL

McpA-LBD (A36-L277) [4] = molecular target: T1, McpA-LBD (A36-L277); assay: Surface plasmon resonance; assay type: binding, Bacillus velezensis SQR9; conditions: SPR, compounds at 200 μM and 2 mM
McpA-LBD [5] = conditions: cited from earlier work; remark: listed apart in the source

Compound: C[C@H](O)[C@@H](O)[C@@H](O)[C@H](O)C=O [Fucose]
interaction with McpA-LBD observed (McpA-LBD (A36-L277) [3]; BLI): interaction; also recorded: directly bound
binding to McpA-LBD (McpA-LBD (A36-L277) [4]): binding for all ligands, except for serine and fucose

Compound: N[C@@H](CO)C(=O)O [Serine]
binding to McpA-LBD (McpA-LBD (A36-L277) [4]): binding for all ligands, except for serine and fucose

Compound: O=C(O)C(=O)O [Oxalic acid]
McpA-LBD module on which chemotaxis relies [1]: sensed by the membrane-proximal module

Compound: O=C[C@H](O)[C@@H](O)[C@@H](O)[C@H](O)CO [Galactose]
direct binding to McpA-LBD (McpA-LBD [5]): no direct binding

Compound: N[C@@H](Cc1ccc(O)cc1)C(=O)O [Tyrosine]
interaction with McpA-LBD observed (McpA-LBD (A36-L277) [3]; BLI): interaction
McpA-LBD module on which chemotaxis relies [1]: sensed by the membrane-proximal module

Compound: O=C(O)CCC(=O)O [Succinic acid]
McpA-LBD module on which chemotaxis relies [1]: sensed by the membrane-proximal module

Further lines, with some results ahead:

McpA-LBD module on which chemotaxis relies [1]: sensed by the membrane-proximal module
Compound: N[C@@H](CC(=O)O)C(=O)O [Aspartic acid]
direct binding to McpA-LBD (McpA-LBD [2]): direct binding

interaction with McpA-LBD observed (McpA-LBD (A36-L277) [3]; BLI): interaction
Compound: OC[C@H]1OC(O)[C@@H](O)[C@@H](O)[C@@H]1O (stereo partly shown) [Mannose]

McpA-LBD module on which chemotaxis relies [1]: sensed by the membrane-proximal module
Compound: O=C(O)CC(O)(CC(=O)O)C(=O)O [Citric acid]
direct binding to McpA-LBD (McpA-LBD [2]): direct binding

McpA-LBD module on which chemotaxis relies [1]: sensed by the membrane-proximal module
Compound: O=C(O)CC(O)C(=O)O (stereo not shown) [Malic acid]

Kd (McpA-LBD (A36-L277) [3]; BLI, McpA-LBD (A36-L277), 25 °C, 1:1 binding model): 1.94 µM
Compound: O=C[C@H](O)[C@H](O)[C@H](O)CO [Ribose]
interaction with McpA-LBD observed (McpA-LBD (A36-L277) [3]; BLI): interaction; also recorded: directly bound

McpA-LBD module on which chemotaxis relies [1]: sensed by the membrane-proximal module
Compound: N[C@@H](CCC(=O)O)C(=O)O [Glutamic acid]

Kd (McpA-LBD (A36-L277) [3]): 4.36 µM
Compound: OC[C@@H](O)[C@@H](O)[C@@H](O)CO [Ribitol]
interaction with McpA-LBD observed (McpA-LBD (A36-L277) [3]; BLI): interaction; also recorded: directly bound

Reference: PMC9303924 (Proceedings of the National Academy of Sciences of the …, 2022)
